Source: ChEMBL document CHEMBL4038284, “Synthesis of novel quinoline-based 4,5-dihydro-1H-pyrazoles as potential anticancer, antifungal, antibacterial and antiprotozoal agents” (Eur J Med Chem, 2017)
Converted amounts (≈) assume the structure as drawn.

How the values were obtained:
Cryptococcus neoformans [1] = assay: Growth inhibition of Cryptococcus neoformans ATCC 32264 at 125 ug/ml incubated for 48 hrs under dark condition by broth microdilution method relative to control; assay type: functional; conditions: ATCC 32264, 48 h, read-out: GI
Method in brief: (§1)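 CLSI M27-A3 broth microdilution in RPMI-1640, DMSO ≤1%. Inoculum 1-5 × 10^3 CFU/mL. Incubated 48 h at 30 °C, dark. % inhibition = 100 − (OD405 test − sterility control)/(OD405 growth control − sterility control), with growth and sterility control wells. Triplicate.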

Klebsiella pneumoniae [2] = assay: Antibacterial activity against carbapenemase positive Klebsiella pneumoniae BAA 1705 after 24 hrs by resazurin dye based microdilution assay; assay type: functional; conditions: BAA 1705, 24 h
Method in brief: (§2)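 MIC taken as the lowest concentration giving visible inhibition and/or by resazurin (1 mg/mL). Gentamicin was the control. Run in duplicate, repeated at least three times.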

Staphylococcus aureus [3] = assay: Antibacterial activity against methicillin-sensitive Staphylococcus aureus ATCC 25923 after 24 hrs by resazurin dye based microdilution assay; assay type: functional; conditions: ATCC 25923, 24 h; method in brief: as §2
Leishmania panamensis = assay: Antileshmanial activity against EpiR/GFP fused Leishmania panamensis MHOM/CO/87/UA140 intracellular amastigotes infected in human […] cells after 72 hrs by flow cytometric method; assay type: functional, cell-based; conditions: MHOM/CO/87/UA140, 72 h
Method in brief: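 PMA-treated U-937 cells (3 × 10^5 cells/mL) infected with stationary-phase GFP L. panamensis promastigotes (15:1), 3 h at 34 °C, then washed. After 24 h, compounds added at 50, 12.5, 3.125 and 0.78 µg/mL for 72 h at 37 °C. EC50 by Probit; triplicate, two experiments.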

Candida albicans [4] = assay: Growth inhibition of Candida albicans ATCC 10231 at 3.4 ug/ml incubated for 48 hrs under dark condition by broth microdilution method relative to control; assay type: functional; conditions: ATCC 10231, 48 h, read-out: GI
U-937 = assay: Cytotoxicity against human U937 cells after 72 hrs by MTT assay; assay type: cell-based; conditions: u-937, 72 h
Method in brief: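 Exponentially growing U-937 at 1 × 10^5 cells/mL in RPMI-1640 with 10% FBS were exposed to 200, 50, 12.5 and 3.125 µg/mL for 72 h at 37 °C, 5% CO2. MTT for 3 h, stopped with isopropanol/SDS, formazan read at 570 nm, blank-corrected. LC50 by Probit from % viability against untreated cells. Triplicate, at least two independent experiments.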

Cryptococcus neoformans [5] = assay: Growth inhibition of Cryptococcus neoformans ATCC 32264 at 31.25 ug/ml incubated for 48 hrs under dark condition by broth microdilution method relative to control; assay type: functional; conditions: ATCC 32264, 48 h, read-out: GI; method in brief: as §1
Plasmodium falciparum = assay: Antiplasmodial activity against chloroquine-sensitive Plasmodium falciparum 3D7 assessed as reduction in parasitic LDH activity after 48 hrs by Malstat reagent based […] method; assay type: functional; conditions: 3D7, 48 h
Method in brief: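 Unsynchronized P. falciparum 3D7 at 0.5% parasitemia and 1% hematocrit in RPMI with 3% Albumax II. Exposed to 100, 25, 6.25 and 1.56 µg/mL for 48 h at 37 °C under 90% N2/5% CO2/5% O2. After three freeze-thaw cycles, LDH measured with Malstat and NBT/PES, 1 h in the dark, read at 650 nm. IC50 by Probit; triplicate, ≥2 experiments.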

Candida albicans [6] = assay: Growth inhibition of Candida albicans ATCC 10231 at 31.25 ug/ml incubated for 48 hrs under dark condition by broth microdilution method relative to control; assay type: functional; conditions: ATCC 10231, 48 h, read-out: GI; method in brief: as §1
Cryptococcus neoformans [7] = assay: Growth inhibition of Cryptococcus neoformans ATCC 32264 at 15.62 ug/ml incubated for 48 hrs under dark condition by broth microdilution method relative to control; assay type: functional; conditions: ATCC 32264, 48 h, read-out: GI; method in brief: as §1
Candida albicans [8] = assay: Antifungal activity against Candida albicans ATCC 10231 incubated for 48 hrs under dark condition by broth microdilution method; assay type: functional; conditions: ATCC 10231, 48 h
Method in brief: (§3)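 CLSI M27-A3 broth microdilution in RPMI-1640, DMSO ≤1%, compounds at 250-0.98 µg/mL final. Inoculum 1-5 × 10^3 CFU/mL. Incubated 48 h at 30 °C in a moist dark chamber, read at OD405. MIC80 and MIC50 taken from % inhibition dose-response curves (mean ± SEM, triplicate). Amphotericin B was the positive control.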

Trypanosoma cruzi = assay: Antitrypanosomal activity against Trypanosoma cruzi Tulahuen intracellular amastigote harboring LacZ infected in human U937 cells after 72 hrs by CPRG/Nonidet reagent based spectrophotometric method; assay type: functional, cell-based; conditions: U-937, 72 h
Method in brief: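 U-937 cells at 2.5 × 10^5 cells/mL in RPMI-1640 with 10% serum and 0.1 µg/mL PMA were infected with β-galactosidase-transfected Tulahuen epimastigotes at 5 parasites per cell. Infected cells were exposed to 50, 12.5, 3.125 and 0.78 µg/mL for 72 h. CPRG (100 uM) and 0.1% Nonidet P-40 were added for 3 h, read at 570 nm. EC50 by Probit. Triplicate, at least two experiments; benznidazole as reference.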

Cryptococcus neoformans [9] = assay: Antifungal activity against Cryptococcus neoformans ATCC 32264 incubated for 48 hrs under dark condition by broth microdilution method; assay type: functional; conditions: ATCC 32264, 48 h; method in brief: as §3
Cryptococcus neoformans [10] = assay: Growth inhibition of Cryptococcus neoformans ATCC 32264 at 7.8 ug/ml incubated for 48 hrs under dark condition by broth microdilution method relative to control; assay type: functional; conditions: ATCC 32264, 48 h, read-out: GI; method in brief: as §1
Escherichia coli = assay: Antibacterial activity against Escherichia coli ATCC 25922 after 24 hrs by resazurin dye based microdilution assay; assay type: functional; conditions: ATCC 25922, 24 h; method in brief: as §2
Cryptococcus neoformans [11] = assay: Growth inhibition of Cryptococcus neoformans ATCC 32264 at 3.4 ug/ml incubated for 48 hrs under dark condition by broth microdilution method relative to control; assay type: functional; conditions: ATCC 32264, 48 h, read-out: GI
Staphylococcus aureus [12] = assay: Antibacterial activity against vancomycin-intermediate Staphylococcus aureus after 24 hrs by resazurin dye based microdilution assay; assay type: functional; method in brief: as §2
Candida albicans [13] = assay: Growth inhibition of Candida albicans ATCC 10231 at 7.8 ug/ml incubated for 48 hrs under dark condition by broth microdilution method relative to control; assay type: functional; conditions: ATCC 10231, 48 h, read-out: GI; method in brief: as §1
Pseudomonas aeruginosa = assay: Antibacterial activity against Pseudomonas aeruginosa ATCC 27853 after 24 hrs by resazurin dye based microdilution assay; assay type: functional; conditions: ATCC 27853, 24 h; method in brief: as §2
Cryptococcus neoformans [14] = assay: Growth inhibition of Cryptococcus neoformans ATCC 32264 at 250 ug/ml incubated for 48 hrs under dark condition by broth microdilution method relative to control; assay type: functional; conditions: ATCC 32264, 48 h, read-out: GI; method in brief: as §1
Candida albicans [15] = assay: Growth inhibition of Candida albicans ATCC 10231 at 250 ug/ml incubated for 48 hrs under dark condition by broth microdilution method relative to control; assay type: functional; conditions: ATCC 10231, 48 h, read-out: GI; method in brief: as §1
Klebsiella pneumoniae [16] = assay: Antibacterial activity against ESBL positive Klebsiella pneumoniae ATCC 700603 after 24 hrs by resazurin dye based microdilution assay; assay type: functional; conditions: Klebsiella pneumoniae, 700603, 24 h; method in brief: as §2
Staphylococcus aureus [17] = assay: Antibacterial activity against methicillin-resistant Staphylococcus aureus ATCC 43300 after 24 hrs by resazurin dye based microdilution assay; assay type: functional; conditions: ATCC 43300, 24 h
Method in brief: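 Broth microdilution in Mueller Hinton broth, inoculum 5 × 10^5 – 8 × 10^5. Compound stocks diluted in MHB with 5% DMSO and 0.1% Tween 80. Incubation 24 h at 35-37 °C. MIC is the lowest concentration with visible growth inhibition and/or by resazurin (1 mg/mL) read-out. Gentamicin as control. Run in duplicate, replicated at least three times.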

Candida albicans [18] = assay: Growth inhibition of Candida albicans ATCC 10231 at 15.62 ug/ml incubated for 48 hrs under dark condition by broth microdilution method relative to control; assay type: functional; conditions: ATCC 10231, 48 h, read-out: GI; method in brief: as §1
Cryptococcus neoformans [19] = assay: Growth inhibition of Cryptococcus neoformans ATCC 32264 at 62.5 ug/ml incubated for 48 hrs under dark condition by broth microdilution method relative to control; assay type: functional; conditions: ATCC 32264, 48 h, read-out: GI; method in brief: as §1
Neisseria gonorrhoeae = assay: Antibacterial activity against beta lactamase positive Neisseria gonorrhoeae ATCC 31426 by oxidase test; assay type: functional
Method in brief: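 Agar dilution MIC on GC agar with 1% isovitalex containing increasing compound concentrations. Plates inoculated with about 1×10^4 CFU (5 µL). MIC is the lowest concentration that inhibited growth, with growth confirmed by oxidase test. Run in duplicate, repeated at least three times.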

Candida albicans [20] = assay: Growth inhibition of Candida albicans ATCC 10231 at 62.5 ug/ml incubated for 48 hrs under dark condition by broth microdilution method relative to control; assay type: functional; conditions: ATCC 10231, 48 h, read-out: GI; method in brief: as §1
Candida albicans [21] = assay: Growth inhibition of Candida albicans ATCC 10231 at 125 ug/ml incubated for 48 hrs under dark condition by broth microdilution method relative to control; assay type: functional; conditions: ATCC 10231, 48 h, read-out: GI; method in brief: as §1

Structure (SMILES) | inhibition of growth at 125 µg/mL (Cryptococcus neoformans [1]) [%] | LC50 (U-937) [µg/mL] | inhibition of growth at 31.25 µg/mL (Cryptococcus neoformans [5]) [%] | EC50 (Plasmodium falciparum) [µg/mL] | inhibition of growth at 15.62 µg/mL (Cryptococcus neoformans [7]) [%] | EC50 (Trypanosoma cruzi) [µg/mL] | inhibition of growth at 7.8 µg/mL (Cryptococcus neoformans [10]) [%] | inhibition of growth at 3.4 µg/mL (Cryptococcus neoformans [11]) [%] | inhibition of growth at 250 µg/mL (Cryptococcus neoformans [14]) [%] | inhibition of growth at 62.5 µg/mL (Cryptococcus neoformans [19]) [%] | other results
Clc1ccc(N2N=C(c3ccccc3)CC2c2cccc(Nc3ccnc4cc(Cl)ccc34)c2)cc1 (stereo unspecified) | 46 | > 200 | 5.92 | 10.3 (≈ 20.1 µM) | 0 | 15.1 (≈ 29.7 µM) | 0 | 0 | 61 | 13.8 | MIC (Klebsiella pneumoniae [2]): > 1000 µg/mL; MIC (Staphylococcus aureus [3]): > 1000 µg/mL; EC50 (Leishmania panamensis): 15.7 µg/mL (≈ 30.8 µM); inhibition of growth at 3.4 µg/mL (Candida albicans [4]): 2.71%; inhibition of growth at 31.25 µg/mL (Candida albicans [6]): 10.5%; MIC50 (Candida albicans [8]): ≥ 250 µg/mL; MIC80 (Candida albicans [8]): ≥ 250 µg/mL; MIC50 (Cryptococcus neoformans [9]): 250 µg/mL (≈ 491 µM); MIC80 (Cryptococcus neoformans [9]): ≥ 250 µg/mL; MIC (Escherichia coli): > 1000 µg/mL; MIC (Staphylococcus aureus [12]): > 1000 µg/mL; inhibition of growth at 7.8 µg/mL (Candida albicans [13]): 4.82%; MIC (Pseudomonas aeruginosa): > 1000 µg/mL; inhibition of growth at 250 µg/mL (Candida albicans [15]): 26.9%; MIC (Klebsiella pneumoniae [16]): > 1000 µg/mL; MIC (Staphylococcus aureus [17]): > 1000 µg/mL; inhibition of growth at 15.62 µg/mL (Candida albicans [18]): 8.78%; MIC (Neisseria gonorrhoeae): > 1000 µg/mL; inhibition of growth at 62.5 µg/mL (Candida albicans [20]): 10.9%; inhibition of growth at 125 µg/mL (Candida albicans [21]): 18.9%
C[C@@H]1[C@H](O)[C@@H](C)/C=C/C=C/C=C/C=C/C=C/C=C/C=C/[C@H](O[C@@H]2O[C@H](C)[C@@H](O)[C@H](N)[C@@H]2O)C[C@@H]2O[C@](O)(C[C@@H](O)C[C@@H](O)[C@H](O)CC[C@@H](O)C[C@@H](O)CC(=O)O[C@H]1C)C[C@H](O)[C@H]2C(=O)O [AMPHOTERICIN B] | 100 | 36 (≈ 39 µM) | 100 |  | 100 |  | 100 | 100 | 100 | 100 | 
CCN(CC)CCCC(C)Nc1ccnc2cc(Cl)ccc12.O=P(O)(O)O.O=P(O)(O)O (stereo unspecified) [CHLOROQUINE PHOSPHATE] |  |  |  | 18.9 |  |  |  |  |  |  | 
O=C(Cn1ccnc1[N+](=O)[O-])NCc1ccccc1 [BENZNIDAZOLE] |  | 180 (≈ 692 µM) |  |  |  | 10.7 (≈ 41.1 µM) |  |  |  |  | 
